Activity calls are given as the source filed them. The calls are words filed in the database; no cut-off is given here.

The target of assay [1] is Forkhead box protein O3 (Homo sapiens) (UniProt O43524). The assay can be described thus: Inhibition of IGF-induced FOXO3a phosphorylation at Thr32 residue in human MDA-MB-231 cells by Western blot. It is filed as cell-based. The method, boiled down:
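MDA-MB-231 breast cancer cells, control or resveratrol-treated, then exposed or not to IGF. Lysates resolved by SDS-PAGE, transferred to nitrocellulose, probed with specific primary and secondary antibodies, and detected by ECL. Membranes stripped and reprobed where indicated.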

In assay [2] the test system is Osteoblast. The assay can be described thus: Effect on cathepsin K gene expression in rat primary osteoblast cells assessed as expression ratio of treated to untreated control by microarray analysis. It is filed as functional.
The subject of assay [3] is Osteoblast. The assay can be described thus: Effect on matrix metalloprotease 2 gene expression in rat primary osteoblast cells assessed as expression ratio of treated to untreated control by microarray analysis. It is filed as functional. The method, boiled down:
(§1)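 Resveratrol-treated and vehicle-treated primary osteoblasts were profiled on a mouse osteogenesis-focused cDNA array (GEArray Q series) built to track gene expression during osteogenic differentiation. Each gene's signal in treated cells was expressed as a ratio to untreated control.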

Assay [4] relates to Osteoblast. The assay can be described thus: Reversal of increase in ER.DNA complex in rat primary osteoblast cells transfected with dominant-negative mutant Src expression vector at 1 uM by RT-PCR. It is filed as functional, cell-based.
Assay [5] is described as follows: Reversal of induction in BMP2 expression in mouse MC3T3-E1 cells transfected with dominant-negative mutant Src expression vector at 1 uM by Western blot. It is filed as functional, cell-based. The method, boiled down:
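Src phosphorylation, ERα nuclear translocation and BMP-2 protein analysed by Western blot with ECL detection. Three independent experiments.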

The next assay has as its system Rattus norvegicus. The assay can be described thus: Increase in serum ALP activity in ovariectomized Wistar rat dosed orally after 10 weeks. It is filed as functional, organism-based. The essentials:
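Female Wistar rats sham-operated or ovariectomized, fed compound orally every 2 days at indicated doses; femur/tibia BMD by DEXA under ketamine (87 mg/kg)/xylazine (13 mg/kg) anesthesia and serum ALP measured 10 weeks after surgery; n = 8/group, means ± S.D.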

A short description of assay [6]: Effect on colony stimulating factor 2 gene expression in rat primary osteoblast cells assessed as expression ratio of treated to untreated control by microarray analysis. It is filed as functional.
For assay [7], the target named is T1, Alkaline phosphatase (Mus musculus) (UniProt Q9EQ79).
T1 sequence (whole entry): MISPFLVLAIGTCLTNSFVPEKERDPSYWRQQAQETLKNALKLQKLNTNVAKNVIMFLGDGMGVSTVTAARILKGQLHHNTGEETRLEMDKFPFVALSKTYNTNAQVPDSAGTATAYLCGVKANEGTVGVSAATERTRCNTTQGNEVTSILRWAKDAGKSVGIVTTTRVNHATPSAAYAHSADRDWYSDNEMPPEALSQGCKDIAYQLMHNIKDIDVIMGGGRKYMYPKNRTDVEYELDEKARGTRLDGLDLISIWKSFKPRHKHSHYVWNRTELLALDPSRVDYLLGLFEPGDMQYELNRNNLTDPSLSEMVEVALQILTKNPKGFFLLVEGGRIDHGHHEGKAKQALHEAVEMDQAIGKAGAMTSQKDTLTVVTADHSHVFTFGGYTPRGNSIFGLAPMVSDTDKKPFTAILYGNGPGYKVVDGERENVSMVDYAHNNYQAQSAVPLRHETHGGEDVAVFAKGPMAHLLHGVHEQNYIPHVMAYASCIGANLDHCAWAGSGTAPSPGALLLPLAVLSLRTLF
Kind of assay: Inhibition of induction of ALP activity in mouse MC3T3-E1 cells at 1 uM after 48 hrs in presence of BMP2-specific neutralizing antibody. It is filed as cell-based.

Assay [8] deals with Osteoblast. Kind of assay: Effect on matrix metalloprotease 10 gene expression in rat primary osteoblast cells assessed as expression ratio of treated to untreated control by microarray analysis. It is filed as functional. The essentials: as §1
In assay [9] the test system is Osteoblast. The assay can be described thus: Effect on platelet derived growth factor alpha gene expression in rat primary osteoblast cells assessed as expression ratio of treated to untreated control by microarray analysis. It is filed as functional. The essentials:
as §1

Assay [10] addresses T2, Estrogen receptor (Mus musculus) (UniProt P19785).
T2 sequence (whole entry): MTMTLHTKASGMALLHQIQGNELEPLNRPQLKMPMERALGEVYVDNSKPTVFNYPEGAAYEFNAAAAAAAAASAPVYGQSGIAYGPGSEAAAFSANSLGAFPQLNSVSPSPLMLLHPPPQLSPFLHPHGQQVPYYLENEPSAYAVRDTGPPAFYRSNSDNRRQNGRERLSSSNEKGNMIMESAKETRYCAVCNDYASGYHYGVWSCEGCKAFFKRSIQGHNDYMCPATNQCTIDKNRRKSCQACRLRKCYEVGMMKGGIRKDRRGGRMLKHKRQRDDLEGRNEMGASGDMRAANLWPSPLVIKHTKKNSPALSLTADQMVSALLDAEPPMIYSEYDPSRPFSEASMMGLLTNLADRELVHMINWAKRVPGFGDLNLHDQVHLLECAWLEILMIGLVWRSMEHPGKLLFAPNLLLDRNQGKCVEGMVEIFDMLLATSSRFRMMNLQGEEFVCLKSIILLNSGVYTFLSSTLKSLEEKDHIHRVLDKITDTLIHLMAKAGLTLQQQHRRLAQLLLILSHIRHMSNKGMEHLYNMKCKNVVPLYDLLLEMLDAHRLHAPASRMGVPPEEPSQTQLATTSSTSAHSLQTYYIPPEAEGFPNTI
The assay can be described thus: Reversal of increase in DNA-binding activity of ERalpha in nuclear extracts of mouse MC3T3-E1 cells transfected with dominant-negative mutant Src expression vector by electrophoretic mobility shift assays. It is filed as cell-based. The essentials:
(§2)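 Nuclear extracts of MC3T3-E1 cells. ER-binding probe [α-32P]dCTP end-labeled, 20-min binding at room temperature, 5-fold unlabeled competitor where used. Complexes resolved on 5% nondenaturing PAGE in Tris-borate-EDTA pH 8.3, then autoradiography.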

Assay [11] addresses Forkhead box protein O3 (Homo sapiens) (UniProt O43524). The assay can be described thus: Reversal of induction of FOXO3a activity in human MDA-MB-231 cells transfected with constitutively activated Akt mutant. It is filed as cell-based.
The target of assay [12] is RAC-alpha serine/threonine-protein kinase (Homo sapiens) (UniProt P31749). Kind of assay: Inhibition of IGF-induced Akt phosphorylation in human MDA-MB-231 cells by Western blot. It is filed as cell-based. The method, boiled down:
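MDA-MB-231 cells, control or treated, stimulated with or without IGF; lysates analyzed by Western blot for Akt phosphorylation.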

In assay [13] the test system is Osteoblast. Kind of assay: Effect on integrin alpha V gene expression in rat primary osteoblast cells assessed as expression ratio of treated to untreated control by microarray analysis. It is filed as functional. The essentials: as §1
The subject of assay [14] is Osteoblast. Kind of assay: Effect on serine proteinase inhibitor clade H1 gene expression in rat primary osteoblast cells assessed as expression ratio of treated to untreated control by microarray analysis. It is filed as functional. The method, boiled down:
as §1

Assay [15] concerns Osteoblast. The assay can be described thus: Effect on procollagen 14alpha 1 gene expression in rat primary osteoblast cells assessed as expression ratio of treated to untreated control by microarray analysis. It is filed as functional. The method, boiled down: as §1
The target in assay [16] is T2, Estrogen receptor (Mus musculus). Kind of assay: Reversal of increase in DNA-binding activity of ERalpha in nuclear extracts of mouse MC3T3-E1 cells by electrophoretic mobility shift assays in presence of PP2. It is filed as cell-based. The essentials:
as §2

Assay [17] concerns Osteoblast. The assay can be described thus: Increase in proliferation of rat primary osteoblast cells at 0.1 to 10 uM after 24 hr by flow cytometry. It is filed as functional, cell-based.
Assay [18] deals with Osteoblast. The assay can be described thus: Effect on FMS-like tyrosine kinase 1 gene expression in rat primary osteoblast cells assessed as expression ratio of treated to untreated control by microarray analysis. It is filed as functional.
Assay [19] has as its target Alkaline phosphatase (Rattus norvegicus) (UniProt Q9JKS8). The assay can be described thus: Inhibition of induction of ALP activity in rat primary osteoblast cells at 1 uM after 48 hrs in presence of BMP2-specific neutralizing antibody. It is filed as cell-based.

Chain of Forkhead box protein O3 (Homo sapiens) (O43524 whole entry): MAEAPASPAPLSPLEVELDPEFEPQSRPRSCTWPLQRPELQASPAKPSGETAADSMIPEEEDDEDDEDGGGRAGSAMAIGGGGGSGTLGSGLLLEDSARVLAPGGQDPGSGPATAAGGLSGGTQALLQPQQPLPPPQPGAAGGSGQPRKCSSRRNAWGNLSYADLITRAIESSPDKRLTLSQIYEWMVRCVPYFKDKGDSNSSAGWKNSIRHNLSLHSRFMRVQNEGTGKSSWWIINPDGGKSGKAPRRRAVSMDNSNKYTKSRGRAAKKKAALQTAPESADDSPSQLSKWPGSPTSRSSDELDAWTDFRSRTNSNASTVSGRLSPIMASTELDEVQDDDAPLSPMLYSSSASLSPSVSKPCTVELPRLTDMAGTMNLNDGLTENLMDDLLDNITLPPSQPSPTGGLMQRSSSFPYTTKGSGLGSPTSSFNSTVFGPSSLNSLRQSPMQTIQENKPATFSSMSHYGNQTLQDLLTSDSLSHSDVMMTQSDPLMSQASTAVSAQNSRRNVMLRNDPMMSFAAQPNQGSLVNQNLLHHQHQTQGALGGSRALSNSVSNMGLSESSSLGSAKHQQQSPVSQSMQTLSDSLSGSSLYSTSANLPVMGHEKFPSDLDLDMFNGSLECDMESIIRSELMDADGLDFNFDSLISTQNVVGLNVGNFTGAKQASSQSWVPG
Chain of Alkaline phosphatase (Rattus norvegicus) (Q9JKS8 as listed by the source): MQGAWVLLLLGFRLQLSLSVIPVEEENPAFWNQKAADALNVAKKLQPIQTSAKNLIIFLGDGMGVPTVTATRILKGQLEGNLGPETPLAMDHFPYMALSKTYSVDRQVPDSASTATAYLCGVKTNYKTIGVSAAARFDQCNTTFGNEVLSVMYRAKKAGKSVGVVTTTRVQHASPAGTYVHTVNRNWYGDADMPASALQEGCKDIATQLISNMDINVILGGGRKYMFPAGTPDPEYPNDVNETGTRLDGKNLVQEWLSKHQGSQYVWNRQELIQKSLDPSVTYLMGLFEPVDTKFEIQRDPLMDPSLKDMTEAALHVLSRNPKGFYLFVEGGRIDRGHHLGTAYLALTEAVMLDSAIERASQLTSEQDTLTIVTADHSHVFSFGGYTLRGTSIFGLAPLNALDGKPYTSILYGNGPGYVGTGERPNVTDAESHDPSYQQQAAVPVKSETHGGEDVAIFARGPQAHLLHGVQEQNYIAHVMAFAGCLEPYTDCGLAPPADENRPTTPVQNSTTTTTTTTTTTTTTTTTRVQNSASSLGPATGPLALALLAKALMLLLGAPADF
Chain of RAC-alpha serine/threonine-protein kinase (Homo sapiens) (P31749 whole entry): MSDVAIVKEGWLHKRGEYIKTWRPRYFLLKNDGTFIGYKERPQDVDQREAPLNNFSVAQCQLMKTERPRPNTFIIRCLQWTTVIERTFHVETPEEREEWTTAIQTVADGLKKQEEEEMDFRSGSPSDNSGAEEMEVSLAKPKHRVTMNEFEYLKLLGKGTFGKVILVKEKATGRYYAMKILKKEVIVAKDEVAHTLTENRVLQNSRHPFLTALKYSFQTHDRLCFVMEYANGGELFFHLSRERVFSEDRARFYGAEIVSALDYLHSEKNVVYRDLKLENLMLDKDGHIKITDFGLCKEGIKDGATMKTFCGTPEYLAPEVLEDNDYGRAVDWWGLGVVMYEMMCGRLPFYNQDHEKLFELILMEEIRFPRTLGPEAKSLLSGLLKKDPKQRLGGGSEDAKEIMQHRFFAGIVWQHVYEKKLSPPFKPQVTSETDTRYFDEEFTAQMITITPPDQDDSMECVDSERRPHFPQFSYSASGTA

Regarding `Oc1ccc(/C=C/c2cc(O)cc(O)c2)cc1` [RESVERATROL], the outcome (in assay [1]; in the assay with Osteoblast [4]; in assay [5]; in assay [7]; in assay [10]; in [11]) was Active. Also, the result (in [12]; in assay [16]; in the assay on Osteoblast [17]; in assay [19]) was Active. The Ratio in the assay on Osteoblast [2] is on record as 5.6; in the assay with Osteoblast [3], 0.46; in assay [6] it was 0.35; in the assay with Osteoblast [8], 1; in the assay with Osteoblast [9] it was 4.34; in the assay on Osteoblast [13], 4.64. Further, the Ratio was determined as 2.82 in the assay on Osteoblast [14], 3.76 in the assay on Osteoblast [15] and 0.41 with Osteoblast [18]. Besides, in the assay with Rattus norvegicus, the Activity entry was “Dose-dependent effect”.
